ChEMBL document CHEMBL4270628, “Design, synthesis, and evaluation of cystargolide-based β-lactones as potent proteasome inhibitors” (Eur J Med Chem, 2018)
The source made the active and inactive calls. No cut-off for these calls is given here.

Experiments:
[1] = molecular target: T1, Proteasome Macropain subunit MB1 (Homo sapiens, UniProt P28074); assay: Inhibition of 20S proteasome beta5 subunit in human Jurkat cell lysate using Suc-LLVY-AMC as substrate pretreated for 30 mins followed by substrate addition and measured after 60 mins by fluorescence assay
T1 sequence (P28074 whole entry): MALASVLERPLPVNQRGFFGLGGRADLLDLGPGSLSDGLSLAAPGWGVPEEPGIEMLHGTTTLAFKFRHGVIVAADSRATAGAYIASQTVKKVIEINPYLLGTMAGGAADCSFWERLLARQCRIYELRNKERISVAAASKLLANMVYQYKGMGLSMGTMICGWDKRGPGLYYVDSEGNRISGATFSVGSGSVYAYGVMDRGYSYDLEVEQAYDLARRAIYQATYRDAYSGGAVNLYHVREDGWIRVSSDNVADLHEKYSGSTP
Summary of the method: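 Lysate was preincubated with compound 30 min at 37 °C. 100 μM substrate solution was added: Suc-LLVY-AMC for β5, Suc-RLR-AMC for β2. IC50 by nonlinear regression, ±SD.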

[2] = molecular target: T2, Proteasome subunit beta type-1 (Saccharomyces cerevisiae (strain ATCC 204508 / S288c) (Baker's yeast), UniProt P38624); assay: Inhibition of yeast 20S proteasome beta1 subunit using fluorescent substrate pretreated for 30 mins followed by substrate addition and measured after 60 mins by fluorescence assay
T2 sequence (P38624 whole entry): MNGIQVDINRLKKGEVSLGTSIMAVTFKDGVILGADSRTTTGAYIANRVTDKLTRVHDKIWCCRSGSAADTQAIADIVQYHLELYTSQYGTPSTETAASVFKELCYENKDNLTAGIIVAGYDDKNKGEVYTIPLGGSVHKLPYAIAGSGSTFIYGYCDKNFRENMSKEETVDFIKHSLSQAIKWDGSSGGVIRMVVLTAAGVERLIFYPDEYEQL

[3] = molecular target: T3, Proteasome subunit beta type-2 (Saccharomyces cerevisiae (strain ATCC 204508 / S288c) (Baker's yeast), UniProt P25043); assay: Inhibition of yeast 20S proteasome beta2 subunit using SUC-RLR-AMC as substrate pretreated for 30 mins followed by substrate addition and measured after 60 mins by fluorescence assay
T3 sequence (P25043 whole entry): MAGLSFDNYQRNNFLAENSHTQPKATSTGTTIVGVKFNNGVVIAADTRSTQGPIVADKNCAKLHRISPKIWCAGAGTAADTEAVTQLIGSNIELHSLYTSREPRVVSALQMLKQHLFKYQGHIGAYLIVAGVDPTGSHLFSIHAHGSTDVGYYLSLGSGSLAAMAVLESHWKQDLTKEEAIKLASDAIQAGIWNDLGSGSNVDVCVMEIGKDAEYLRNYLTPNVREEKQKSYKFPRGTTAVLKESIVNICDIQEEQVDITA
Summary of the method: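 Fluorogenic substrate was then added (100 μM Suc-RLR-AMC solution for β2) and incubated 60 min at 37 °C; cleavage read at ex 360/em 480 nm. IC50 from nonlinear regression on normalized data, ±SD.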

[4] = test system: MCF7; assay: Cytotoxicity against human MCF7 cells after 48 hrs by MTT assay; format: functional, cell-based; conditions: MCF7, 48 h
Summary of the method: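 MCF7 cells plated at 4*10⁴ cells/mL and left overnight to adhere, then exposed to a concentration series for 48 h, with DMSO vehicle, untreated cells, and 100 μM phenylarsine oxide as controls. MTT (5 mg/mL stock in PBS) was added for 2 h at 37 °C. Formazan was dissolved in DMSO and OD read at 490 nm. The best three of quadruplicate wells were used; IC50 from nonlinear regression on normalized data, ±SD.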

[5] = molecular target: T4, Proteasome Macropain subunit MB1 (Homo sapiens) (UniProt P28074); assay: Binding affinity to 20S proteasome beta5 subunit in human Jurkat cell lysate assessed as decrease in protein hydrolysis at 100 uM pretreated for 30 mins followed by Suc-LLVY-AMC addition and measured after 1 hr by fluorescence assay
T4 sequence (whole entry): T1 sequence (P28074 whole entry)
Summary of the method: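 Compound diluted in lysis buffer, preincubated 30 min at 37 °C. Suc-LLVY-AMC added as 100 μM solution, 60 min at 37 °C. AMC fluorescence read at ex 360/em 480 nm. Best three of quadruplicates used; IC50 by nonlinear regression, ± SD.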

[6] = molecular target: T5, Proteasome subunit beta type-8 (Homo sapiens, UniProt P28062); assay: Inhibition of human immunoproteasome beta5 subunit using Suc-LLVY-AMC as substrate pretreated for 30 mins followed by substrate addition and measured after 60 mins by fluorescence assay
T5 sequence (P28062 whole entry): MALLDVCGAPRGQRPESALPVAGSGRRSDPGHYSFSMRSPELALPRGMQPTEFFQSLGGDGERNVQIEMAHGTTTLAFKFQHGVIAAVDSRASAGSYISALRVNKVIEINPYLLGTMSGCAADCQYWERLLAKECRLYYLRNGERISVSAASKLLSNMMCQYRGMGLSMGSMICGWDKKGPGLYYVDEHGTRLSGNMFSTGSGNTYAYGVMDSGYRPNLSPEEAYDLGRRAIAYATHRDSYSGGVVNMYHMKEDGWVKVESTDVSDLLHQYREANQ

[7] = test system: MDA-MB-231; assay: Cytotoxicity against human MDA-MB-231 cells after 48 hrs by MTT assay; format: functional, cell-based; conditions: MDA-MB-231, 48 h
Summary of the method: (§1)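 MTT viability after 48 h exposure to a concentration series; MDA-MB-231 seeded at 4*10⁴ cells/mL and adhered overnight, RPMI 8226 at 4*10⁵ cells/mL and dosed immediately. MTT (5 mg/mL in PBS) added, 2 h at 37 °C; formazan dissolved in DMSO (MDA-MB-231) or DMF/SDS pH<4 (RPMI 8226); OD 490 nm.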

[8] = test system: RPMI-8226; assay: Cytotoxicity against human RPMI8226 cells after 48 hrs by MTT assay; format: functional, cell-based; conditions: RPMI-8226, 48 h; summary of the method: as §1
[9] = molecular target: T4, Proteasome Macropain subunit MB1 (Homo sapiens); assay: Inhibition of 20S proteasome beta5 subunit in human MCF7 cells assessed as accumulation of ubiuitinated protein at 1 to 10 uM after 9.5 hrs by Western blot analysis; format: cell-based
[10] = test system: Jurkat; assay: Induction of apoptosis in human Jurkat cells after 24 hrs by Annexin-V-FITC/propidium iodide staining based flow cytometry; format: functional, cell-based
[11] = test system: Jurkat; assay: Cell cycle arrest in human Jurkat cells assessed as accumulation at G2/M phase at 0.1 to 1 uM after 10 hrs by Vybrant DyeCycle Orange staining based flow cytometry; format: functional
[12] = molecular target: T4, Proteasome Macropain subunit MB1 (Homo sapiens); assay: Inhibition of 20S proteasome beta5 subunit in human MCF7 cells using Suc-LLVY-AMC as substrate pretreated for 1 hr followed by compound washout and cell lysis prior to substrate addition measured after 1 hr by fluorescence assay; format: cell-based
Summary of the method: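 Adherent MCF7 (500,000 cells/mL, overnight, ~100% confluent) dosed 1 h at 37 °C, 5% CO₂; washed twice with PBS, lysed in HEPES/Triton buffer on ice 1 h; 15 min at 37 °C, then 100 μM Suc-LLVY-AMC 1 h at 37 °C; ex 360/em 480 nm. IC50 from best three of four biological replicates per concentration.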

[13] = Inhibition of yeast 20S proteasome beta5 subunit using Suc-LLVY-AMC as substrate pretreated for 30 mins followed by substrate addition and measured after 60 mins by fluorescence assay; set-up: species or system Saccharomyces cerevisiae
Summary of the method: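 Purified yeast 20S proteasome at 8 μg/mL preincubated with compound 30 min at 37 °C; then 100 μM Suc-LLVY-AMC for 60 min at 37 °C; cleaved-AMC fluorescence ex 360/em 480 nm. IC50 by nonlinear regression on normalized data, confirmed in at least technical triplicate, reported ± SD.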

[14] = n-Octanol/Tris-HCl buffer partition coefficient, log P of the compound at 0.5 mg after 2 mins by RP-HPLC method; format: physicochemical
[15] = Half life in human AB serum by RP-HPLC analysis; format: ADME, cell-free
[16] = Half life in 0.1 M TEAA buffer by RP-HPLC analysis; format: physicochemical

Row | Structure (SMILES) | IC50 [1] [µM] | IC50 [2] [µM] | IC50 [3] [µM] | IC50 [4] [µM] | Activity [5] | IC50 [6] [µM] | IC50 [7] [µM] | IC50 [8] [µM] | inhibition [9] | Activity [10] | Activity [11] | inhibition [12] | IC50 [13] [µM] | logP [14] | t1/2 [15] [min] | t1/2 [16] [min]
1 | CC(C)[C@H](NC(=O)[C@@H](NC(=O)[C@@H]1OC(=O)[C@H]1C(C)C)C(C)C)C(=O)O | 0.9 | 10.1 | 61.6 | 84.7 | Active | 0.681 |  |  |  |  |  |  |  |  |  | 
2 | CC[C@H](C)[C@@H]1C(=O)O[C@H]1C(=O)N[C@H](C(=O)N[C@H](C(=O)OCc1ccccc1)C(C)C)C(C)C |  |  | […] | 1.85 |  |  | 0.287 | 0.191 | Active | Active | Active | Active |  |  |  | 
3 | CC(C)[C@H](NC(=O)[C@@H]1OC(=O)[C@H]1C(C)C)C(=O)N[C@H](C(=O)OCc1ccccc1)C(C)C |  |  |  | 7 |  | 0.0447 |  |  | Active | Active | Active | Active | 0.0372 |  |  | 
4 | CC[C@H](C)[C@@H]1C(=O)O[C@H]1C(=O)N[C@H](C(=O)N[C@@H](COCc1ccccc1)C(=O)OCc1ccccc1)C(C)C |  | 17.8 | > 50 | 0.416 |  | 0.0091 | 0.074 | 0.041 |  |  |  | Active | 0.0245 | 1.52 | 16.1 | 4.32
